Bioassay records: PubChem BioAssay, several laboratories
PP5 inh = PP5 (human) phosphatase inhibition | P53041 | purified PP5c, OMFP substrate fluorescence | 0.18% of 320,000 active | inhibition, % at 6.7 µM | AID 1987;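 active = inhibition above the campaign's mean inhibition across all tested compounds plus 3 SD, cut at about 9.5% in these data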;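 also: 0% = DMSO only and 100% = 100 µM cantharidin control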
Target sequence (P53041 whole entry, looked up): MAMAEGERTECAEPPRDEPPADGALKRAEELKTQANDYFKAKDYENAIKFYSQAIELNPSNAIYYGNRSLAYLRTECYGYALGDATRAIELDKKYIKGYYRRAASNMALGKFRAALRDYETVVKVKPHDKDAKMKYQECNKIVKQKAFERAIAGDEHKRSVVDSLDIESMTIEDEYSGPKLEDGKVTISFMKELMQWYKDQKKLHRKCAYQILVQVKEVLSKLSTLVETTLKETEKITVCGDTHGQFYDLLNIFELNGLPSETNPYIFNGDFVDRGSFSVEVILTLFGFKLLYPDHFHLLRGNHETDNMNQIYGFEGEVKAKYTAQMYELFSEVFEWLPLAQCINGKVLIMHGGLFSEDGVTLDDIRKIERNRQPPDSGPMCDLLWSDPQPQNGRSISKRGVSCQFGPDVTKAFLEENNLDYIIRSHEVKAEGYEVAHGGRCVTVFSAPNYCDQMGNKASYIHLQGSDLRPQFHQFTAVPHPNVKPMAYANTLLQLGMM
NS3 helicase inh = HCV NS3 helicase inhibition | AID 1800 | NS3 helicase DNA unwinding, Cy5 molecular beacon fluorescence | 0.56% of 290,000 active | inhibition, % at 10.9 µM;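 active = inhibition above the mean of all tested compounds plus 3 SD, set per campaign, cut at about 35% in these data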;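 also: 0% = DMSO wells and 100% = thioflavine S control wells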
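Compound dosing – single dose, 10.9 µM nominal final, DMSO 0.8% final · System – NS3 helicase fragment of HCV · Buffer or medium – MOPS pH 6.5, MgCl2, DTT, Tween20, BSA · Signal – Cy5 beacon fluorescence read at start and 1 h · Also added – annealed dual-labelled DNA beacon duplex, ATP-started · Schedule – 1 h at 25 °C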
HIF activator = HIF pathway transcriptional activation | activation, % at 7.5 µM (by protocol) | 0.32% of 300,000 active | U2OS HRE-luciferase reporter, luminescence; normalized: DMSO 0%, desferrioxamine 100%;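 active = mean activation of at least 10% of the iron chelator positive control signal, with at least half of replicates also reaching 10%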
PP1 inh = counter-screen for PP5 inhibitors: inhibitors of human PP1-alpha | 0.9% of 320,000 active | P62136 | inhibition, % at 6.7 µM | purified PP1alpha, OMFP fluorescence;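 active = inhibition above the mean inhibition of all tested compounds plus 3 SD, computed separately for each screening campaign, cut at about 15% in these data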
FID counter = counter-screen for HCV NS3 helicase inhibitors: DNA intercalator displacement. DNA fluorescent intercalator displacement, fluorescence. inhibition, % at 7.9 µM. 0.17% of 290,000 active; in the data active = inhibition above about 37%;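 also: 0% = vehicle and 100% = reference compound; higher means more ethidium bromide displaced from hairpin DNA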
Numbers without * were called inactive; / = no result given. Most compounds without a hit are left out; they make up all but 1.9% or so of the library.

SMILES	PP5 inh	NS3 helicase inh	HIF activator	PP1 inh	FID counter
CN(C)CCNS(=O)(=O)c1ccc(N2CCN(c3ccc(F)cc3)CC2)c([N+](=O)[O-])c1	3.2	-79.3	-0.9	-1.8	38.0*
COc1ccc(NC(=O)CNC(=O)Cc2cccc3ccccc23)c(OC)c1	1.3	/	93.5*	-3.9	/
CC/C=C\[C@H](O)[C@H](O)C1=C(C)C(=O)[C@]2(O1)C(=O)N[C@@](OC)(C(=O)c1ccccc1)C2O (stereo not given in full)	0.1	13.6	0.5	-5.7	-5.6
c1ccc2c(c1)ncn2CCCCOc1ccc2c(c1)CCC2	5.3	-19.4	0.9	15.8*	-4.8
COc1cccc2sc(Nc3nc(-c4ccccn4)cs3)nc12	0.8	-29.6	94.1*	17.1*	-7.1
O=C(CNC(=O)c1ccc(Cl)cc1Cl)OCCCn1c(=O)[nH]c2ccccc21	0.4	/	0.2	-4.1	/
CN(C)c1cc(NC(=O)CNC(C)(C)C)c2ccccc2n1	1.0	-12.4	2.0	6.2	52.8*
CCOc1ccc(NC(=O)/C(C#N)=C/c2cn(CC(=O)O)c3ccccc23)cc1	/	33.6	-1.3	/	-27.6
CC(C)c1ccc(-c2c(C#N)c(N)nc3c2CCCCC3)cc1	2.0	-10.9	267.9*	1.0	-4.5
COc1ccc(/C=C2/SC(=S)N(Cc3ccccc3)C2=O)cc1O	/	-3.8	-51.7	/	28.2
CCOc1ccc(/C=N/NC(=O)c2[nH]ncc2Br)c(O)c1	1.0	-25.9	22.5*	4.2	0.5
Cc1nn(C)c(C)c1S(=O)(=O)N(CC(=O)NCCCN1CC(C)CC(C)C1)c1ccc(C(C)C)cc1 (stereo not given)	-3.0	-20.5	-0.1	-2.4	39.5*
COc1ccc(-c2cc(-c3cccs3)c(C#N)c(SCC(=O)NCc3ccccc3)n2)cc1	-1.6	1.1	-31.6	-4.4	-0.1
Cc1cc(C)n(CCC(=O)N/N=C/c2ccc(O)cc2)n1	1.3	-2.3	-0.3	-2.0	-0.5
O=C(N/N=C/c1cccnc1)c1ccc([N+](=O)[O-])cc1	1.3	6.9	-0.2	-0.3	1.7
O=C(Cn1c(SCC(=O)N2CCCc3ccccc32)nc2ccccc21)N1CCCC1	-0.6	6.7	69.6*	-0.8	-36.7
O=C(O)c1cccc(S(=O)(=O)N2CCCC(c3nc4c(nnn4Cc4ccccc4Cl)c(=O)[nH]3)C2)c1 (stereo not given)	2.1	18.6	-9.9	-1.0	-13.2
C#CCOCCOCCOCCNc1nc(N2CCN(C(=O)[C@H]([C@@H](C)CC)n3cc([C@@H](N)CO)nn3)CC2)nc(N2CCN(C(=O)[C@H](CCCCN)n3cc([C@@H](N)C(C)CC)nn3)CC2)n1 (stereo not given in full)	0.0	-53.6	-0.7	-0.7	51.8*
O=[N+]([O-])c1ccc(/C=C/C2=NN(c3ccccc3)C(c3ccco3)C2)o1 (stereo not given)	/	8.4	0.6	/	-3.8
c1ccc2cc(OCCCn3ccnc3)ccc2c1	1.1	-1.9	0.8	0.9	13.8
CCC[C@@H](CN[C@@H](CNC)[C@H](C)CC)NCC1CCC(C(C)(C)C)CC1 (stereo not given in full)	1.2	-76.4	-0.8	3.3	40.3*
COc1ccc(O)c(/C=N/NC(=O)c2ccc(CSc3nc(C)cc(C)n3)cc2)c1	1.3	-6.3	29.0*	8.1	-12.5
O=C(N/N=C/c1cn(-c2ccccc2)nc1-c1cc2ccccc2o1)c1ccncc1	3.5	-2.4	1.1	2.8	-8.7
COc1ccc(Cl)cc1S(=O)(=O)Nc1ccc2c(c1)n(C)c(=O)n2C	2.5	0.3	0.0	-1.6	-18.6
CCN(CC)CCCNc1nc2cc(OC)c(OC)cc2c2nc(-c3cccnc3)nn12	1.8	11.5	0.6	1.6	24.3
CCc1ccccc1N(C(=O)c1snc(C(N)=O)c1N)C(C(=O)NCC1CCCO1)c1ccc(C)o1 (stereo not given)	0.3	27.9	-0.3	6.9	-57.2
CC(C)[C@H](NC(=O)c1ccccc1)C(=O)OCC(=O)N1CCN(C(=O)c2ccco2)CC1	-1.6	3.3	-1.2	-1.7	-4.2
